Values after ≈ are worked out from the molar mass of the structure shown.
Experiments:
Staphylococcus aureus [1] = assay: Antibacterial activity against clindamycin/erythromycin/spectinomycin-resistant mec-positive Staphylococcus aureus NRS70 measured after 16 to 20 hrs by microdilution method; type: functional
In short: (§1)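 CLSI broth microdilution; two-fold serial compound dilutions in triplicate in cation-adjusted Mueller–Hinton broth with 2% NaCl, inoculum 5 × 10^5 CFU/mL; 37 °C for 16–20 h; MIC = lowest concentration with no visible growth.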

Staphylococcus aureus [2] = assay: Antibacterial activity against Staphylococcus aureus ATCC 29213 measured after 16 to 20 hrs by microdilution method; type: functional
In short: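 CLSI broth microdilution: two-fold serial dilutions in triplicate in cation-adjusted Mueller–Hinton broth with 2% NaCl, inoculum 5 × 10^5 CFU/mL, incubated at 37 °C for 16–20 h. MIC is the lowest concentration preventing visible growth.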

Staphylococcus aureus [3] = assay: Antibacterial activity against multi-drug resistant mecA-positive Staphylococcus aureus ATCC 27660 measured after 16 to 20 hrs by microdilution method; type: functional; in short: as §1
HeLa = assay: Cytotoxicity against human HeLa cells assessed as reduction in cell viability measured after 16 hrs by XTT assay; type: cell-based
In short: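 HeLa cells (ATCC CCL-2), run in triplicate. Viability was read by XTT, and IC50 was obtained by nonlinear regression.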

[4] = Selectivity index, ratio of IC50 for human HeLa cells to MIC for clindamycin/erythromycin/spectinomycin-resistant mec-positive Staphylococcus aureus NRS70; type: toxicity
In short: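 HeLa cytotoxicity by XTT assay in triplicate, IC50 by nonlinear regression; ratio IC50 over broth microdilution MIC against NRS70.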

[5] = Protein binding in human plasma at 10 uM measured after 6 hrs UV-UPLC based rapid equilibrium dialysis method; type: ADME, cell-free
In short: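 Rapid equilibrium dialysis: human plasma was cleared by centrifugation and spiked from a 1 mM DMSO stock to a final 10 μM, against 0.1 M PBS pH 7.4. Dialysis ran 6 h at 37 °C with orbital shaking. Buffer (free) and plasma (total) aliquots were mixed with internal standard in acetonitrile and measured by UPLC-UV at 285 nm. B% = (Cp−Cf)/Cp×100.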

Staphylococcus aureus [6] = assay: Antibacterial activity against Staphylococcus aureus ATCC 29213 measured after 16 to 20 hrs in presence of bovine serum albumin by microdilution method; type: functional
In short: (§2)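 S. aureus ATCC29213 MIC was run by CLSI microdilution in cation-adjusted Mueller–Hinton broth plus 2% NaCl, with and without 0.5% bovine serum albumin. Compounds were two-fold serially diluted in triplicate, inoculum was 5 × 10^5 CFU/mL, and plates were incubated at 37 °C for 16–20 h. The endpoint was the lowest concentration with no visible growth.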

Staphylococcus aureus [7] = assay: Antibacterial activity against multi-drug resistant mec-positive Staphylococcus aureus USA300 measured after 16 to 20 hrs by microdilution method; type: functional; in short: as §1
Staphylococcus aureus [8] = assay: Antibacterial activity against multi-drug resistant mecA-positive Staphylococcus aureus NRS119 measured after 16 to 20 hrs by microdilution method; type: functional; in short: as §1
[9] = Solubility of the compound in water; type: physicochemical; conditions: buffer
Staphylococcus aureus [10] = assay: Selectivity ratio of MIC for Staphylococcus aureus ATCC 29213 in presence of bovine serum albumin to MIC for Staphylococcus aureus ATCC 29213 in absence of bovine serum albumin; type: functional; in short: as §2

Row | Compound | MIC (Staphylococcus aureus [1]) [mg/L] | MIC (Staphylococcus aureus [2]) [mg/L] | MIC (Staphylococcus aureus [3]) [mg/L] | IC50 (HeLa) [mg/L] | selectivity ratio [4] | PPB [5] [%] | MIC (Staphylococcus aureus [6]) [mg/L] | MIC (Staphylococcus aureus [7]) [mg/L] | MIC (Staphylococcus aureus [8]) [mg/L] | solubility [9] | selectivity ratio (Staphylococcus aureus [10])
1 | CS(=O)(=O)Nc1cccc(-n2c(NCc3ccc(C#N)cc3)nc3ccccc3c2=O)c1 | 0.25 (≈ 0.561 µM) | 0.125 (≈ 0.281 µM) | 0.125 (≈ 0.281 µM) | 62 (≈ 139 µM) | 248 | > 99.9 | 1 | 0.25 (≈ 0.561 µM) | 0.25 (≈ 0.561 µM) |  | 
2 | CC(=O)NS(=O)(=O)c1cccc(-n2c(/C=C/c3ccc(C#N)cc3)nc3ccccc3c2=O)c1 |  | 4 (≈ 8.5 µM) |  | 200 (≈ 425 µM) | 50 | 99.2 |  |  | 2 (≈ 4.25 µM) |  | 
3 | N#Cc1ccc(/C=C/c2nc3ccccc3c(=O)n2-c2ccc[n+]([O-])c2)cc1 | 1 (≈ 2.73 µM) | 2 (≈ 5.46 µM) | 2 (≈ 5.46 µM) | > 128 | > 128 | 67.9 | 32 | 1 (≈ 2.73 µM) | 4 (≈ 10.9 µM) | Insoluble | 
4 | N#Cc1ccc(/C=C/c2nc3ccccc3c(=O)n2-c2cccc(CNC(=O)C(F)(F)F)c2)cc1 | 64 (≈ 135 µM) | 0.5 (≈ 1.05 µM) | 64 (≈ 135 µM) | 150 (≈ 316 µM) | 2 | > 99.9 | 8 | 4 (≈ 8.43 µM) |  |  | 
5 | N#Cc1ccc(CSc2nc3ccccc3c(=O)n2-c2cccc(C(=O)O)c2)cc1 |  | 2 (≈ 4.84 µM) |  | 78 (≈ 189 µM) | 39 | > 99.9 | 8 |  |  |  | <=4
6 | O=C(O)c1cccc(-n2c(SCc3ccccc3)nc3ccccc3c2=O)c1 | 0.5 (≈ 1.29 µM) | 0.25 (≈ 0.644 µM) |  | > 64 | > 128 | > 99.9 | 4 | 1 (≈ 2.57 µM) | 1 (≈ 2.57 µM) |  | 
7 | N#Cc1ccc(/C=C/c2nc3ccccc3c(=O)n2-c2cccc(C(=O)O)c2)s1 | 4 (≈ 10 µM) | 4 (≈ 10 µM) | 4 (≈ 10 µM) | 110 (≈ 275 µM) | 28 | 99.2 | 32 | 4 (≈ 10 µM) | 4 (≈ 10 µM) |  | 
8 | N#Cc1ccc(/C=C/c2nc3ccccc3c(=O)n2-c2cc(C(=O)O)ccc2Cl)cc1 | 2 (≈ 4.67 µM) | 2 (≈ 4.67 µM) | 2 (≈ 4.67 µM) | > 128 | > 64 | > 99.9 | 16 | 1 (≈ 2.34 µM) | 2 (≈ 4.67 µM) |  | 
9 | C#Cc1ccc(/C=C/c2nc3ccccc3c(=O)n2-c2cccc(C(=O)O)c2)cc1 |  | 0.03 (≈ 0.0764 µM) | 0.125 (≈ 0.319 µM) | > 128 | > 256 |  | 0.25 | 0.03 (≈ 0.0764 µM) | 0.125 (≈ 0.319 µM) |  | 
10 | Cc1ccc(C(=O)O)cc1-n1c(/C=C/c2ccc(C#N)cc2)nc2ccccc2c1=O | 4 (≈ 9.82 µM) | 2 (≈ 4.91 µM) | 4 (≈ 9.82 µM) | 60 (≈ 147 µM) | 15 | > 99.9 | 16 | 1 (≈ 2.45 µM) | 4 (≈ 9.82 µM) |  | 
11 | N#Cc1ccc(/C=C/c2nc3ccccc3c(=O)n2-c2cccc(C(N)=O)c2)cc1 |  | 2 (≈ 5.1 µM) |  | > 128 | > 64 | 97.1 | 16 | 1 (≈ 2.55 µM) | 32 (≈ 81.5 µM) | Insoluble | 
12 | O=C(O)c1cccc(-n2c(CCc3ccc(F)cc3)nc3ccccc3c2=O)c1 |  | 2 (≈ 5.15 µM) | 4 (≈ 10.3 µM) | 79 (≈ 203 µM) | 40 | > 99.9 | 8 | 1 (≈ 2.57 µM) | 4 (≈ 10.3 µM) |  | <=4
13 | O=C(O)c1cccc(-n2c(/C=C/c3ccc(Br)s3)nc3ccccc3c2=O)c1 | 0.5 (≈ 1.1 µM) | 0.25 (≈ 0.551 µM) | 0.5 (≈ 1.1 µM) | 190 (≈ 419 µM) | 380 | > 99.9 | 2 | 0.5 (≈ 1.1 µM) | 4 (≈ 8.82 µM) |  | 
14 | O=C(O)c1cccc(-n2c(/C=C/c3cc(Cl)cs3)nc3ccccc3c2=O)c1 | 2 (≈ 4.89 µM) | 4 (≈ 9.78 µM) | 2 (≈ 4.89 µM) | 140 (≈ 342 µM) | 70 | > 99.9 | 32 | 4 (≈ 9.78 µM) | 1 (≈ 2.45 µM) |  | 
15 | N#Cc1ccc(/C=C/c2nc3ccccc3c(=O)n2-c2ccccc2O)cc1 | 0.06 (≈ 0.164 µM) | 0.015 (≈ 0.0411 µM) | 0.25 (≈ 0.684 µM) | 40 (≈ 109 µM) | 667 | 98.1 | 0.125 | 0.03 (≈ 0.0821 µM) |  | Insoluble | 
16 | O=C(O)c1cccc(-n2c(/C=C/c3ccc(Cl)cc3)nc3ccccc3c2=O)c1 | 0.25 (≈ 0.621 µM) | 0.25 (≈ 0.621 µM) | 0.25 (≈ 0.621 µM) | 50 (≈ 124 µM) | 200 | > 99.9 | 1 | 0.125 (≈ 0.31 µM) | 0.125 (≈ 0.31 µM) |  | <=4
17 | N#Cc1ccc(/C=C/c2nc3ccccc3c(=O)n2CCC(=O)O)cc1 |  | > 128 |  |  |  |  |  |  |  |  | 
18 | N#Cc1ccc(/C=C/c2nc3ccccc3c(=O)n2-c2ccc([N+](=O)[O-])cc2)cc1 |  | > 128 |  |  |  |  |  |  |  |  | 
19 | N#Cc1ccc(CNc2nc3ccccc3c(=O)n2-c2cccc(C(=O)O)c2)cc1 |  | > 128 |  |  |  |  |  |  |  |  | 
20 | O=C(O)c1cccc(-n2c(/C=C/c3nccs3)nc3ccccc3c2=O)c1 |  | > 128 |  |  |  |  |  |  |  |  | 
